We go through 22 compounds from ChEMBL document CHEMBL1133094 (J Med Chem, 2000).

Structures are written as SMILES. pKi: −log10 of the molar value.

One test has as its target D(1A) dopamine receptor (Rattus norvegicus, UniProt P18901). Nature of the test: Binding Affinity was determined against Dopamine receptor D1 in rat striatal membranes using [3H]- SCH 23390 radioligand. It counts as cell membranes, Striatum, Membrane. Summed up: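 Competition binding with rat striatal membranes as tissue source, reported as pKi. The labelled site is the D1-like family (D1 and D5 subtypes), not D1 alone. All compounds were tested as racemates.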

The target of a further test is D(2) dopamine receptor (Rattus norvegicus, UniProt P61169). Nature of the test: Binding Affinity was determined against Dopamine receptor D2 in rat striatal membranes using [3H]- spiperone radioligand. It counts as cell membranes, Striatum, Membrane.
D(2) dopamine receptor, sequence (P61169 whole entry): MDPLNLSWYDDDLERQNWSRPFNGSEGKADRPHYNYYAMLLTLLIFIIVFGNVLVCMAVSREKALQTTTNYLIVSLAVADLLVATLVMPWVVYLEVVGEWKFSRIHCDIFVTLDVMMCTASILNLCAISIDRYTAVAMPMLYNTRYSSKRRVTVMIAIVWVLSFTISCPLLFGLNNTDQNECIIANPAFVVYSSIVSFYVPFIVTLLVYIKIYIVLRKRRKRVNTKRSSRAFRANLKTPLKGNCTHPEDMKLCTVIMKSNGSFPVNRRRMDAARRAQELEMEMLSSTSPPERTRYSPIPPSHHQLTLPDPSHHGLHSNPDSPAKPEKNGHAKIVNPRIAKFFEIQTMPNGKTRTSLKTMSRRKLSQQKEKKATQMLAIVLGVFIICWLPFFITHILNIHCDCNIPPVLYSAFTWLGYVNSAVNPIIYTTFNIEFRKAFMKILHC

D(1A) dopamine receptor, sequence (P18901 whole entry): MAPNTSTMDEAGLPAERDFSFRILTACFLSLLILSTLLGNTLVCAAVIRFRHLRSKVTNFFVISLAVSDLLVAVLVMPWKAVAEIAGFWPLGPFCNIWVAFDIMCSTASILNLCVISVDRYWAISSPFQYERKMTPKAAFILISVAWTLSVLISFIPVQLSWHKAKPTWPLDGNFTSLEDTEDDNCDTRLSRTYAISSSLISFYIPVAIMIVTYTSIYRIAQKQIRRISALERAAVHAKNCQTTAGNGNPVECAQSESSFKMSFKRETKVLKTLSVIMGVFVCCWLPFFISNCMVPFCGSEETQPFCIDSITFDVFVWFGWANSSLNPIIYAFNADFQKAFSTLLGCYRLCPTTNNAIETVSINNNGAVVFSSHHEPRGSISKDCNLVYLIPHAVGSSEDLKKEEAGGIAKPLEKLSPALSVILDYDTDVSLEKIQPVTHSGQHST

With `CCN1CCc2c(Br)ccc(O)c2C1Cc1cc(OC)ccc1Br` (centres undefined), the results for the pKi on D(1A) dopamine receptor and on D(2) dopamine receptor were 5.81 and less than 5.00, respectively.

In the case of `CCN1CCc2cc(Br)cc(OC)c2C1Cc1ccccc1O` (centres undefined), the negative logarithm of the Ki (pKi) – broadly, the Ki on a negative log10 scale, so that one unit is a factor of ten – at D(1A) dopamine receptor is 5.25; on D(2) dopamine receptor it was 5.66.

On to `CCCN1CCc2c(Br)ccc3c2C1Cc1cc(OC)ccc1O3` (centres undefined), for which the pKi is 5.61 on D(1A) dopamine receptor and less than 5.00 on D(2) dopamine receptor.

`COc1cc(Br)cc2c1C(Cc1ccccc1O)N(C)CC2` (centres undefined): the negative logarithm of the Ki (pKi) at D(1A) dopamine receptor is 5.77; at D(2) dopamine receptor it was 5.74.

In the case of `CN1CCc2cc(O)cc3c2C1Cc1ccccc1O3` (centres undefined), the pKi on D(1A) dopamine receptor was 5.54; on D(2) dopamine receptor it was 6.56.

For `COc1ccc(Br)c(CC2c3c(O)ccc(Br)c3CCN2C)c1` (centres undefined), the figures for the pKi at D(1A) dopamine receptor and on D(2) dopamine receptor were 6.41 and less than 5.00, respectively.

`CCCN1CCc2cc(O)cc3c2C1Cc1ccccc1O3` (centres undefined): the pKi at D(1A) dopamine receptor and on D(2) dopamine receptor was less than 5.00 throughout.

As for `COc1cc2c3c(c1)Oc1ccccc1CC3N(C)CC2` (centres undefined), the pKi at D(1A) dopamine receptor was 5.37; on D(2) dopamine receptor, 5.03.

As to `COc1ccc2c(c1)CC1c3c(ccc(Br)c3CCN1C)O2` (centres undefined), the figures for the negative-log Ki (pKi) on D(1A) dopamine receptor and at D(2) dopamine receptor were 5.12 and 6.07, respectively.

For the compound `CCCN1CCc2cccc3c2C1Cc1cc(O)ccc1O3` (centres undefined), the pKi at D(1A) dopamine receptor and at D(2) dopamine receptor was less than 5.00 throughout.

Take `CCN1CCc2cc(OC)cc(Br)c2C1Cc1ccccc1O` (centres undefined): the pKi is 5.52 at D(1A) dopamine receptor and 5.51 at D(2) dopamine receptor.

Consider `COc1cc(Br)c2c(c1)CCN(C)C2Cc1ccccc1O` (centres undefined), for which the values for the pKi at D(1A) dopamine receptor and at D(2) dopamine receptor were 4.93 and 5.15, respectively.

Turning to `CN1CCc2cccc3c2C1Cc1cc(O)ccc1O3` (centres undefined), the negative-log Ki (pKi) on D(1A) dopamine receptor was 5.32; at D(2) dopamine receptor it was 6.14.

As to `CCCN1CCc2c(Br)ccc(O)c2C1Cc1cc(OC)ccc1Br` (centres undefined), the results for the pKi at D(1A) dopamine receptor and at D(2) dopamine receptor were 5.13 and less than 5.00, respectively.

Take `COc1ccc2c(c1)CC1c3c(cccc3O2)CCN1C` (centres undefined): the pKi at D(1A) dopamine receptor was 5.28; at D(2) dopamine receptor, 5.91.

On to `CCN1CCc2cc(O)cc3c2C1Cc1ccccc1O3` (centres undefined), for which the negative logarithm of the Ki (pKi) is 5.46 at D(1A) dopamine receptor and 5.19 on D(2) dopamine receptor.

As for `CCN1CCc2cc(OC)cc3c2C1Cc1ccccc1O3` (centres undefined), the values for the pKi at D(1A) dopamine receptor and on D(2) dopamine receptor were less than 5.00 and 5.07, respectively.

On to `CCCN1CCc2cccc3c2C1Cc1cc(OC)ccc1O3` (centres undefined), for which the pKi was 5.41 on D(1A) dopamine receptor and less than 5.00 at D(2) dopamine receptor.

Take `CCN1CCc2cccc3c2C1Cc1cc(O)ccc1O3` (centres undefined): the pKi on D(1A) dopamine receptor is 5.17; on D(2) dopamine receptor, less than 5.00.

As to `CCCN1CCc2cc(OC)cc3c2C1Cc1ccccc1O3` (centres undefined), the pKi at D(1A) dopamine receptor is less than 5.00; at D(2) dopamine receptor it was 5.46.

Take `CCN1CCc2cccc3c2C1Cc1cc(OC)ccc1O3` (centres undefined): the figures for the pKi at D(1A) dopamine receptor and on D(2) dopamine receptor were less than 5.00 and 5.73, respectively.

For the compound `CCN1CCc2c(Br)ccc3c2C1Cc1cc(OC)ccc1O3` (centres undefined), the figures for the pKi at D(1A) dopamine receptor and at D(2) dopamine receptor were 5.46 and less than 5.00, respectively.
